Data from PMC2233905 (The Journal of General Physiology, 2004).
Values belong to the compound of their own block, whether it stands above or below them.

What was measured:
[1] = tested on: K^+ current of rat sympathetic neurons; details: cited from earlier work
hEag1 channels [2] = target: T1, hEag1 channels (Homo sapiens, UniProt O95259); experiment: Outside-out patch recordings of hEag1 currents; format: cell-based
T1 sequence (O95259 1-989): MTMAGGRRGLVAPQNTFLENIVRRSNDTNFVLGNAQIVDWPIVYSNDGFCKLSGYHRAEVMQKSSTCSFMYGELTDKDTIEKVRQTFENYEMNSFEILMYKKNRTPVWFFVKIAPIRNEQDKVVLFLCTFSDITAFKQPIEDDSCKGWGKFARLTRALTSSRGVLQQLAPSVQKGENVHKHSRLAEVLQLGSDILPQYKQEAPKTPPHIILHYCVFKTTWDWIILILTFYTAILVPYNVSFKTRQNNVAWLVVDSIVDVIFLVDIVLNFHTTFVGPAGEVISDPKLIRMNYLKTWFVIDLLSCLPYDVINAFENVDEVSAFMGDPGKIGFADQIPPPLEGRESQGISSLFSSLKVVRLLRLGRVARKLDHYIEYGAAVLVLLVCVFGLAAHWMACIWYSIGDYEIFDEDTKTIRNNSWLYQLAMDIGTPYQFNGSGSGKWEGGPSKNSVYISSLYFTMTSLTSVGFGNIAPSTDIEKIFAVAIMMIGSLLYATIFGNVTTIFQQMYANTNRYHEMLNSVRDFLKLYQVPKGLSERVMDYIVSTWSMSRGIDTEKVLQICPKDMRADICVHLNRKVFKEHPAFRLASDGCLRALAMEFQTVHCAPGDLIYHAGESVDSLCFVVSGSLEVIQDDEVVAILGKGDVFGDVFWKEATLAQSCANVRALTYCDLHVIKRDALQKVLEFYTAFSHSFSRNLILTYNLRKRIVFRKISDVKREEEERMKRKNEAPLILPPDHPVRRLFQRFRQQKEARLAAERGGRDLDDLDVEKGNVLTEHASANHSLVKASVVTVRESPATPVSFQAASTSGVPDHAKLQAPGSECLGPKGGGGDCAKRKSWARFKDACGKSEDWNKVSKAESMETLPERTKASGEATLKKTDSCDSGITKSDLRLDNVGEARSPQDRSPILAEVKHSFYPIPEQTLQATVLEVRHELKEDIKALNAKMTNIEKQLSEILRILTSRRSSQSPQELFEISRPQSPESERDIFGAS
Outline: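 Outside-out patches from hEag1-expressing cells at room temperature. Successive 6-s recordings at 80 mV; drug applied to the extracellular face for 2.5 s, then removed. Currents were divided point-wise by control traces, and the time course was fitted with a single exponential to give the block or equilibration time constant and the steady-state fraction blocked.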

hEag1 channels [3] = target: T1, hEag1 channels; experiment: Whole-cell patch-clamp of hEag1 currents in stably transfected HEK-293 cells; format: cell-based
hEag1 channels [4] = target: T1, hEag1 channels; experiment: Inside-out patch recordings of hEag1 currents; format: cell-based
Outline: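 Inside-out patches from hEag1-expressing cells at room temperature. Pipette: 145 NaCl, 5 KCl, 3 CaCl2, 1 MgCl2, 10 HEPES/NaOH pH 7.4. Successive 6-s pulses at 80 mV with drug applied for 2.5 s. Current ratios to preapplication traces were fitted with a single exponential to give the block time constant.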

melanoma cells = details: ref Gavrilova-Ruch et al., 2002; cited from earlier work
hEag1 channels [5] = target: T1, hEag1 channels; experiment: Cell-attached patch recordings of hEag1 currents, drug in bath; format: cell-based; details: 140 mM external K+, 60 mV
Outline: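 hEag1-expressing cells grown 24–72 h on poly-L-lysine-coated coverslips; cell-attached patches at room temperature. Bath held 140 mM K+; pipette held control external solution (160 NaCl, 2.5 KCl, 2 CaCl2, 1 MgCl2, 10 HEPES, pH 7.4) without glucose. 1-s steps to 60 mV from −70 mV were recorded before, during and after washout of bath-applied drug.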

[6] = Ionization: pKa and calculated protonated fractions; format: physicochemical
Outline: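 Fractions of unprotonated, monoprotonated and diprotonated test compound were calculated from its two pKa values at pH 6.4, 7.4 and 8.4. The diprotonated percentage was 100 × [H+]2 divided by the summed-species denominator. Protonated fractions in the pH 7.4 recording solution were predicted the same way.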

[7] = 10 μM imipramine or 1 μM astemizole
[8] = 200 μM internal TEA, 80 mV, 10 μM imipramine or 1 μM astemizole
[9] = control, 80 mV, 10 μM imipramine or 1 μM astemizole

Structure (SMILES): C[N+](C)(C)CCC=C1c2ccccc2CCc2ccccc21 [N-methyl-amitriptyline]
effect on whole-cell K+ current when included in the patch pipette ([1]; 50 μM in pipette, ref Wooltorton and Mathie (1995)): does not inhibit

Structure (SMILES): CC[N+](CC)(CC)CC [TEA]
hEag1 current blocked (hEag1 channels [3]; 80 mV, 200 μM in the internal solution (unpublished data)): ~50%
hEag1 current blocked (hEag1 channels [3]; 80 mV, 7 mM in the external solution (unpublished data)): ~50%

Structure (SMILES): CN(C)CCC=C1c2ccccc2CCc2ccccc21 [amitriptyline]
current blocked ([1]; 50 μM, ref Wooltorton and Mathie, 1995): ~90%

Continued, in another order:

effect on current, applied to the extracellular side in outside-out patches (hEag1 channels [2]; 5 μM, external and internal pH 7.4): virtually no effect
Structure (SMILES): C[N+](C)(C)CCCN1c2ccccc2CCc2ccccc21.[I-] [N-methyl-imipramine, N-methyl-imipramine iodide]

time constant of block (equilibration of neutral drug) in outside-out patches (hEag1 channels [2]; bath pH 6.0, pipette pH 7.4): 182 ms
inhibition at 25 µM (hEag1 channels [2]; read-out: current inhibition in outside-out patches): ~30%
effect on current, direct application to inside-out patches (hEag1 channels [4]; 25 μM, bath pH 6.0, 80 mV): complete current suppression
time constant of block in inside-out patches (hEag1 channels [4]; bath pH 6.0, pipette pH 7.4, 80 mV): 155 ms
reversal of block on 2-s washout during the depolarization (hEag1 channels [4]; inside-out patches): fully reversed
voltage dependence of block (hEag1 channels [3]): strongly voltage dependent
k of exponential fit to τclose(V) (tail current deactivation) (hEag1 channels [3]; [7]): −0.039
τ(0) of exponential fit to τclose(V) (tail current deactivation) (hEag1 channels [3]; [7]): 65.13 ms
effect on whole-cell current when added to the intracellular solution (hEag1 channels [3]; 100 μM in intracellular pH 6.4 solution (unpublished data)): no evident reduction
reduction of potency in the presence of internal TEA (hEag1 channels [3]; 200 μM internal TEA): ~50%
current blocked (hEag1 channels [3]; [8]): 39 ± 3%
τblock (hEag1 channels [3]; [8]): 86 ± 5 ms
effect of external TEA on the block (hEag1 channels [3]; 7 mM external TEA): did not affect
current blocked (hEag1 channels [3]; [9]): 77 ± 2%
τblock (hEag1 channels [3]; [9]): 35 ± 4 ms
slope of logIC50 versus difference between pHext and pHint (hEag1 channels [3]; linear fit): −0.86
slope of linear fit of τblock^−1 versus concentration (hEag1 channels [3]; nonsaturating concentrations, 80 mV): 2.5 s^−1μM^−1
slope of linear fit of τblock^−1 versus concentration (hEag1 channels [3]; pHext 7.4, pHint 6.4): 12.6 s^−1μM^−1
time constant of block washout (hEag1 channels [3]; pHext 7.4, pHint 6.4): 46 ± 8 s
slope of linear fit of τblock^−1 versus concentration (hEag1 channels [3]; pHext 7.4, pHint 7.4): 3.4 s^−1μM^−1
time constant of block washout (hEag1 channels [3]; pHext 7.4, pHint 7.4): 19 ± 6 s
slope of linear fit of τblock^−1 versus concentration (hEag1 channels [3]; pHext 7.4, pHint 8.4): 0.9 s^−1μM^−1
time constant of block washout (hEag1 channels [3]; pHext 7.4, pHint 8.4): 6 ± 1 s
Hill coefficient of fit to τblock versus concentration (hEag1 channels [3]; whole-cell, 80 mV): 1.27
time constant of current decay (τblock) at the IC50 concentration (hEag1 channels [3]; whole-cell, 80 mV): ~50 ms
τblock, maximum of Hill fit (hEag1 channels [3]; whole-cell, 80 mV): 86.7 ms
τblock, minimum of Hill fit (hEag1 channels [3]; whole-cell, 80 mV): 11.6 ms
fraction of the membrane electric field sensed at the binding site (hEag1 channels [3]; z = 1, fit of IC50 versus test potential): 39%
block of channels in cell-attached patches by bath application (hEag1 channels [5]): blocked
protonated fraction ([6]; pH 6.0): 99.97%
predicted protonated fraction ([6]; pH 7.4 recording solution): 99%
Structure (SMILES): CN(C)CCCN1c2ccccc2CCc2ccccc21 [imipramine]
effect on proliferation rate (melanoma cells): significant reduction
